# According to PubChem BioAssay AID624313 (The Scripps Research Institute Molecular Screening Center, 2012):
# Active and inactive are the calls of the source.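 The calls were made as follows: active = reporter absorbance over solvent-only wells above 1.25 at every tested dose; inactive = the rest.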
# Tested on: HEK293 CYP11A1 promoter CAT reporter, ELISA absorbance
# Test: activators of CYP11A1 promoter CAT reporter, late-stage follow-up, counter-screen for DAX1 inhibitor project, cell-based, absorbance, HEK293 (AID 624313)
# Conditions: at 100 µM (top of the series)
# Summary of the method: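 System: transfected HEK293 with CYP11A1-promoter CAT reporter; Doses: 3-point twofold dilution series, nominal top 100 µM; Technique: CAT EIA absorbance; Evaluation: activity ratio versus DMSO wells; Control set: pSG5 empty-vector positive control, DMSO reference; Repeats: triplicate per dose.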
row,SMILES,relative activity ratio
1,Cn1c(=O)n(C)c2cc(C(=O)Nc3ccc4c(c3)OCCO4)ccc21,0.27 (inactive)
2,Cn1c(=O)n(C)c2cc(C(=O)Nc3ccc4c(c3)OCO4)ccc21,0.52 (inactive)
